Our source for the Tm and folding enthalpy values is the array DNA melting data of Ke et al. (doi:10.1101/2024.01.08.574731).

Data set [1] is described as follows: melting temperature; fluorescence melt of hairpins on a sequencing array, two-state fit, raised by 9.35 °C to match UV melts. Particulars: sodium 0.088 M. The method in brief: (§1)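 Folding enthalpy and melting temperature come from bootstrapped two-state fits to Cy3 fluorescence of library hairpins carrying annealed Cy3 and quencher oligos on a sequenced MiSeq flow cell. Imaging was done in 50 mM Na-HEPES pH 8.0, 25 mM NaCl, stepping by 2.5 °C up to 60 °C, and signals were normalised to pre-quench Cy3 and to control constructs. Results of four replicates were combined by inverse variance, and fitted temperatures were raised by 9.35 °C to match UV melts.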

The nature of data set [2]: folding enthalpy; higher = less favourable; fluorescence melt of hairpins on a sequencing array, two-state fit. Particulars: sodium 0.088 M. Summed up: as §1

Turning to GATCCGGTCACGGATC ((((((....)))))), the Tm in data set [1] worked out at 69.3 °C. In data set [2], the folding enthalpy is -34.7 kcal/mol.
Taken in the same sequence, the figures for GCGGAAGTCCGC ((((....)))) were 56 °C and -20.9 kcal/mol.
On the same counts, the results for GGATGTCGAAAGACCTCC (((.(((....))).))) are 46.5 °C and -29 kcal/mol.
Taken in the same sequence, the figures for GCATAGCGAAAGCTCAGC ((..(((....)))..)) were 30.6 °C and -14.3 kcal/mol.
For the sequence GCGCGGCGAAAGCCATGC ((..(((....)))..)), the Tm in data set [1] was 53.3 °C. The folding enthalpy in data set [2] was -16.4 kcal/mol.
On the same counts, the results for GATCAGGGTTCTGATC ((((((....)))))) are 50.8 °C and -42.1 kcal/mol.
For the sequence GGTTACCGAAAGGTTACC (((.(((....))).))), the Tm in data set [1] was 52.6 °C. Moreover, the folding enthalpy in data set [2] was -30.3 kcal/mol.
With GCGACCATCGC ((((...)))), the Tm in data set [1] was found to be 46.4 °C. Also, in data set [2], the folding enthalpy is -17.6 kcal/mol.
Consider GATCCTAAATAGGATC ((((((....)))))), for which the Tm in data set [1] came to 49.2 °C. In addition, the folding enthalpy in data set [2] was -35.8 kcal/mol.
As to GATATTGAAAAATATC ((((((....)))))), the Tm in data set [1] was 37 °C. For the same sequence, the folding enthalpy in data set [2] is -22.6 kcal/mol.
On the same counts, the results for GGAGGACGAAAGTCTTCC (((.(((....))).))) are 53.5 °C and -30.1 kcal/mol.
Take GAACTCGAAAGAGTTC ((((((....)))))): in data set [1], the Tm came to 61.6 °C. Also, the folding enthalpy in data set [2] was -39.3 kcal/mol.
With GCACTAGGAAACCAGTGC (((((.(....).))))), the Tm in data set [1] worked out at 48.3 °C. Moreover, the folding enthalpy in data set [2] was -34.1 kcal/mol.
On the same counts, the results for GATCCGGGATCGGATC ((((((....)))))) are 61.9 °C and -40.1 kcal/mol.
On the same counts, the results for GCGTTCTCGAAAGAGCGC (((..(((....)))))) are 51.1 °C and -34.3 kcal/mol.
Turning to GCATGGCGAAAGCCCGGC ((..(((....)))..)), in data set [1], the Tm worked out at 43.3 °C. For the same sequence, the folding enthalpy in data set [2] was -15.7 kcal/mol.
Turning to GTCTGCGGAAACGTAGGC (.((.((....)).)).), the Tm in data set [1] was 42.4 °C. Also, the folding enthalpy in data set [2] was -26.7 kcal/mol.
Regarding GGTGTCGAAAGACGGACC ((((((....)))..))), in data set [1], the Tm stood at 40.3 °C. Also, the folding enthalpy in data set [2] is -16.6 kcal/mol.
With GCCCAGCGAAAGCACGGC (((..((....))..))), the Tm in data set [1] came to 52.1 °C. The folding enthalpy in data set [2] was -18.4 kcal/mol.
On the same counts, the results for GTACAGGCGAAAGCCTAC (((..(((....)))))) are 34.9 °C and -8.61 kcal/mol.
Taken in the same sequence, the figures for GGACAGGGAAACCTATCC (((.(((....))).))) were 32.6 °C and -19.3 kcal/mol.
Regarding GGTTTCGAAAGAAGAACC ((((((....)))..))), the Tm in data set [1] came to 31.5 °C. Moreover, the folding enthalpy in data set [2] was -18.3 kcal/mol.
As for GCGGGGGTCCGC ((((....)))), the Tm in data set [1] amounted to 61.7 °C. Moreover, the folding enthalpy in data set [2] was -22.6 kcal/mol.
In the case of GCTTCCGCGAAAGCGAGC (((..(((....)))))), the Tm in data set [1] came to 35.5 °C. Moreover, in data set [2], the folding enthalpy was -11 kcal/mol.
In the case of GCAGAGCGAAAGCACAGC ((.(.((....)).).)), in data set [1], the Tm was determined as 42.9 °C. Also, the folding enthalpy in data set [2] is -15.6 kcal/mol.
On the same counts, the results for GGGTAGCCGAAAGGCCCC (((..(((....)))))) are 54 °C and -16.1 kcal/mol.
Take GCATCGCGAAAGCCATGC ((((.((....)).)))): the Tm in data set [1] was determined as 56.3 °C. In addition, in data set [2], the folding enthalpy is -35.7 kcal/mol.
Taken in the same sequence, the figures for GGGTTGGGAAACCGATCC ((.(.((....)).).)) were 40.3 °C and -16.3 kcal/mol.
Taken in the same sequence, the figures for GGCTTACCGAAAGGTGCC (((..(((....)))))) were 50.2 °C and -23.1 kcal/mol.
Taken in the same sequence, the figures for GAGTCTCCGAAAGGACTC (((..(((....)))))) were 39 °C and -21.8 kcal/mol.
Regarding GGGAACGAAAGTTGCCCC ((((((....)))..))), in data set [1], the Tm worked out at 68.7 °C. In addition, the folding enthalpy in data set [2] was -10.7 kcal/mol.
Taken in the same sequence, the figures for GAACACGGAAACATGTTC (((((.(....).))))) were 35.1 °C and -28 kcal/mol.
For GAGGGGGGAAACCTCCTC ((((.((....)).)))), the Tm in data set [1] was 51.4 °C. In addition, the folding enthalpy in data set [2] was -33.7 kcal/mol.
For GCCACCGGAAACGACGGC (((..((....))..))), the Tm in data set [1] stood at 41.4 °C. In addition, the folding enthalpy in data set [2] is -24.9 kcal/mol.
Regarding GCGAAGCCGAAAGGCCGC (((..(((....)))))), the Tm in data set [1] was 58.8 °C. Besides, the folding enthalpy in data set [2] is -20.2 kcal/mol.
Take GTTGGCGAAAGCCTGAAC ((((((....)))..))): the Tm in data set [1] is 30.9 °C. For the same sequence, in data set [2], the folding enthalpy is -8.07 kcal/mol.
Taken in the same sequence, the figures for GATCTATAGCTAGATC ((((((....)))))) were 36.5 °C and -28.7 kcal/mol.
Take GCAGCCCCGAAAGGGTGC (((..(((....)))))): the Tm in data set [1] is 53.4 °C. The folding enthalpy in data set [2] was -16.5 kcal/mol.
Take GAGCTAGGAAACTAGCTC (((((((....))))))): the Tm in data set [1] is 62.4 °C. For the same sequence, the folding enthalpy in data set [2] is -37.9 kcal/mol.
Taken in the same sequence, the figures for GGAACCGAAAGGTTCTCC ((((((....)))..))) were 51.9 °C and -10.8 kcal/mol.
On the same counts, the results for GGATCGCGAAAGCGTCC (((.(((....)))))) are 52.6 °C and -22.7 kcal/mol.
On the same counts, the results for GACCCTGGAAACAAGGTC ((((.((....)).)))) are 35.3 °C and -27.1 kcal/mol.
Take CGTGCGGAAACGCGGACG ((((((....)))..))): the Tm in data set [1] worked out at 47 °C. Also, in data set [2], the folding enthalpy is -19.2 kcal/mol.
Turning to GACACAGCGAAAGCTGTC (((..(((....)))))), the Tm in data set [1] was 32.3 °C. The folding enthalpy in data set [2] was -8.05 kcal/mol.
GATCTGTTACCAGATC ((((((....)))))): the Tm in data set [1] was 50.5 °C. The folding enthalpy in data set [2] was -42.4 kcal/mol.
Turning to GGTGAGAAATCACC (((((....))))), the Tm in data set [1] is 51 °C. The folding enthalpy in data set [2] was -27.6 kcal/mol.
On the same counts, the results for GATCCATAATTGGATC ((((((....)))))) are 50.7 °C and -39.7 kcal/mol.
On the same counts, the results for GCCTGCGGAAACGCAAGC ((.((((....)))).)) are 48 °C and -18.5 kcal/mol.
Taken in the same sequence, the figures for GTGTACGAAAGTACTCAC ((((((....)))..))) were 35.7 °C and -11.4 kcal/mol.
As for GCTTAGCGAAAGCCATGC ((.(.((....)).).)), the Tm in data set [1] worked out at 29.6 °C. Moreover, in data set [2], the folding enthalpy was -11.2 kcal/mol.
As to GATCACACTGGTGATC ((((((....)))))), the Tm in data set [1] was determined as 56.4 °C. Moreover, the folding enthalpy in data set [2] is -36.1 kcal/mol.
On the same counts, the results for GAAAGGGGAAACCTTTTC ((((.((....)).)))) are 34.2 °C and -27.1 kcal/mol.
In the case of GTACAGGAAACTGTAC ((((((....)))))), the Tm in data set [1] is 52.4 °C. Also, the folding enthalpy in data set [2] was -41.6 kcal/mol.
Taken in the same sequence, the figures for GCTACAGAAATGTAGC ((((((....)))))) were 55.4 °C and -33.1 kcal/mol.
In the case of GATATGGAAACATATC ((((((....)))))), the Tm in data set [1] came to 46.1 °C. For the same sequence, the folding enthalpy in data set [2] was -29.7 kcal/mol.
Regarding CGCAGCGGAAACGCAGCG (((.(((....))).))), the Tm in data set [1] turned out to be 68.5 °C. The folding enthalpy in data set [2] is -29.9 kcal/mol.
GTTTTTCCGAAAGGAAAC (((..(((....)))))): in data set [1], the Tm came to 35.1 °C. In addition, the folding enthalpy in data set [2] is -13.4 kcal/mol.
Taken in the same sequence, the figures for GATCCGTACACGGATC ((((((....)))))) were 61.2 °C and -43.2 kcal/mol.
As to GCGAACGCTCGC ((((....)))), the Tm in data set [1] worked out at 59.6 °C. The folding enthalpy in data set [2] was -12.2 kcal/mol.
Taken in the same sequence, the figures for GCGAATGGAAACATTCAC (.(((((....))))).) were 38.1 °C and -18.6 kcal/mol.
On the same counts, the results for GGGCTCGAAAGAGAGCCC ((((((....)))..))) are 66.2 °C and -35.3 kcal/mol.
As for GAACAACGAAAGTTCTTC (((.(((....))).))), in data set [1], the Tm worked out at 38.7 °C. Moreover, the folding enthalpy in data set [2] is -29.8 kcal/mol.
Turning to GGTCCCGAAAGGGTCACC ((((((....)))..))), the Tm in data set [1] came out at 39.4 °C. The folding enthalpy in data set [2] was -12.2 kcal/mol.
Regarding GAACACGAAAGTGGATTC ((((((....)))..))), in data set [1], the Tm is 39.8 °C. In addition, the folding enthalpy in data set [2] was -18.6 kcal/mol.
On the same counts, the results for GCCTGAGGAAACTCAAGC ((.((((....)))).)) are 35.1 °C and -21.6 kcal/mol.
On the same counts, the results for GCCACGCGAAAGCGGAGC ((..(((....)))..)) are 54.4 °C and -17.1 kcal/mol.
On the same counts, the results for GTCCCAGGAAACTGGAAC ((.((((....)))).)) are 35.8 °C and -22 kcal/mol.
Take GGAACCGAAAGGTAGTCC ((((((....)))..))): the Tm in data set [1] stood at 29.8 °C. The folding enthalpy in data set [2] was -12 kcal/mol.
GCCATCGAAAGATAGGC ((((((....))).))): the Tm in data set [1] turned out to be 50.1 °C. In addition, the folding enthalpy in data set [2] was -30.3 kcal/mol.
As for GTCTAGCCGAAAGGCGAC (((..(((....)))))), in data set [1], the Tm is 43.1 °C. Besides, the folding enthalpy in data set [2] was -10.8 kcal/mol.
With GGGAGAGGAAACTCTCCC (((((((....))))))), the Tm in data set [1] was determined as 64.8 °C. Further, in data set [2], the folding enthalpy was -42.9 kcal/mol.
As to GAGAACGAAAGTTTTCTC ((((((....)))..))), in data set [1], the Tm is 38.4 °C. Also, the folding enthalpy in data set [2] was -30.2 kcal/mol.
Regarding GCGTAAGGAAACCTACGC (((((.(....).))))), the Tm in data set [1] is 49 °C. For the same sequence, in data set [2], the folding enthalpy was -40 kcal/mol.
As to GCTGTGCGAAAGCATGGC ((..(((....)))..)), the Tm in data set [1] is 59.5 °C. Besides, the folding enthalpy in data set [2] is -22.4 kcal/mol.
